Measured values as given in ChEMBL document CHEMBL3616441, “Discovery of a Selective and CNS Penetrant Negative Allosteric Modulator of Metabotropic Glutamate Receptor Subtype 3 with Antidepressant and Anxiolytic Activity in Rodents” (J Med Chem, 2015).
Calls of active or inactive are those of the source. The calls are words filed in the database; no cut-off is given here.

Experiments:
[1] = target: Metabotropic glutamate receptor 5 (Rattus norvegicus, UniProt P31424); assay: Modulation of rat mGlu5 receptor assessed as calcium mobilization by cell based fluorescence assay; format: functional
Sequence of Metabotropic glutamate receptor 5 (P31424 whole entry): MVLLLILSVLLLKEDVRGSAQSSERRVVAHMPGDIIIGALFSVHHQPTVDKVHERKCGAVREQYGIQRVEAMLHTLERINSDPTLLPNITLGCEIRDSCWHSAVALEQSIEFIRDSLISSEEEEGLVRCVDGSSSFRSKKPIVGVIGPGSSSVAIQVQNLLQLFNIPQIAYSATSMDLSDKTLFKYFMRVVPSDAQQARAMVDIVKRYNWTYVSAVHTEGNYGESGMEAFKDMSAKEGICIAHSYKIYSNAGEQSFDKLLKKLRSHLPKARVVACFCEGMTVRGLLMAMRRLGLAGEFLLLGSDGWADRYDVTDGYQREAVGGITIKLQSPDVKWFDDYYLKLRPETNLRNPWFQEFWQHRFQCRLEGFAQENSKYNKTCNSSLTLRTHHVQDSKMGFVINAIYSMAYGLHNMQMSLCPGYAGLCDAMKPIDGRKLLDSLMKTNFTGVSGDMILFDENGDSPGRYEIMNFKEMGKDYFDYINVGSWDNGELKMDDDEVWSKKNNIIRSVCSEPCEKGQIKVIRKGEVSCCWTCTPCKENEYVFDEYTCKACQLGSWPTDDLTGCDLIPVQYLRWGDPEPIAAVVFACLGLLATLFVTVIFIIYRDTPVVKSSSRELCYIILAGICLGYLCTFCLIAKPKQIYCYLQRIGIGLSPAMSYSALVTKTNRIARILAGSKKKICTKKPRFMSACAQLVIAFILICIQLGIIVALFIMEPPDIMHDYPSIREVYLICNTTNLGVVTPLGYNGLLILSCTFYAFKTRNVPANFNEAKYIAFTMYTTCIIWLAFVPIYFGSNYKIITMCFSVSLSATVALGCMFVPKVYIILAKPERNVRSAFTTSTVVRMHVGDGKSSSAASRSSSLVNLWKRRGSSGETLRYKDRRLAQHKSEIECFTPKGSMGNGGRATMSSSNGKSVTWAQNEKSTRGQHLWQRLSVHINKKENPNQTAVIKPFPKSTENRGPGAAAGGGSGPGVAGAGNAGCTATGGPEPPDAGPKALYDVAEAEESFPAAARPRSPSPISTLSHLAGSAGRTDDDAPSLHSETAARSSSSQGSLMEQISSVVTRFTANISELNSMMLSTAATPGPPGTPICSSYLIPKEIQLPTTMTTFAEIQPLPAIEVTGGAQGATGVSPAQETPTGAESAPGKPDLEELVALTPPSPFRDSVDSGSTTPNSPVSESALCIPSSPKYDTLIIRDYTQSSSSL
In short: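 Calcium mobilization assay with fluorescence read-out in cells expressing mGlu5; full concentration-response curves; % Glu Max is the amplitude of response with 30 μM test compound as a percentage of the maximal response to 100 μM glutamate; values averaged over n-3.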

[2] = target: Metabotropic glutamate receptor 5 (Rattus norvegicus) (UniProt P31424); assay: Negative allosteric modulation of rat mGlu5 receptor assessed as calcium mobilization by cell based fluorescence assay; format: functional
Sequence of Metabotropic glutamate receptor 5 (Rattus norvegicus) (P31424 21-1203 limits assumed): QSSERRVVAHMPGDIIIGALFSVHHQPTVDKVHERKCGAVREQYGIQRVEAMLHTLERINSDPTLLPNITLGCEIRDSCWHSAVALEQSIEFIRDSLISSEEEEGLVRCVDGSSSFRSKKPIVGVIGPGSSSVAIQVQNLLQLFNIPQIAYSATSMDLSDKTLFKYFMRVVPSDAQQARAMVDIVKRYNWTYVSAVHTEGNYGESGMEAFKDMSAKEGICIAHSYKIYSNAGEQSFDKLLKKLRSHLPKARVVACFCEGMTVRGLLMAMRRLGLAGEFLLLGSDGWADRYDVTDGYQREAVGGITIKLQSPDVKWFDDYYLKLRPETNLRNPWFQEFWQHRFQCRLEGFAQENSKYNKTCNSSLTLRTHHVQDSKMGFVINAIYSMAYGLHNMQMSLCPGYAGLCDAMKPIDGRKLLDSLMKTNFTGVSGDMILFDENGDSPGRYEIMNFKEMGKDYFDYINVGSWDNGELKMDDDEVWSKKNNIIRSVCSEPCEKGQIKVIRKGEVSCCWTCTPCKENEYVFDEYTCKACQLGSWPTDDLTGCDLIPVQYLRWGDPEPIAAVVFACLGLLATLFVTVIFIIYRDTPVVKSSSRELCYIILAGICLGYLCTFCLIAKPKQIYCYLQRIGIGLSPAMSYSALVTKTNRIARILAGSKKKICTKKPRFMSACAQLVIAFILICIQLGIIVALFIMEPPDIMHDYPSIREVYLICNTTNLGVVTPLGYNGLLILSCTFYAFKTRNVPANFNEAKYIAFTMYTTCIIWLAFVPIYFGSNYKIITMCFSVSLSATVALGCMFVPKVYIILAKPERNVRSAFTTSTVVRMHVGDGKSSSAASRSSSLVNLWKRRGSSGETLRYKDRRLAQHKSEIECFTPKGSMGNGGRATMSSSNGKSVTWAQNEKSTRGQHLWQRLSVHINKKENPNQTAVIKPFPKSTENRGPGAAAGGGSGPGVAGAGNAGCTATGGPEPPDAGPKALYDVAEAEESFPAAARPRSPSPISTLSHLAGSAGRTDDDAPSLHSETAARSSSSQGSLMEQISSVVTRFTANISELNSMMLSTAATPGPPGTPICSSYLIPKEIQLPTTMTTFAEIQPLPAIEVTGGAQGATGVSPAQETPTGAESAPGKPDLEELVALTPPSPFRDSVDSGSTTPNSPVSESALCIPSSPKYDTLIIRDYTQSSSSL

[3] = target: Metabotropic glutamate receptor 3 (Rattus norvegicus) (UniProt P31422); assay: Negative allosteric modulation of rat mGlu3 receptor assessed as amplitude response at 30 uM relative to glutamate
Sequence of Metabotropic glutamate receptor 3 (Rattus norvegicus) (P31422 23-879 limits assumed): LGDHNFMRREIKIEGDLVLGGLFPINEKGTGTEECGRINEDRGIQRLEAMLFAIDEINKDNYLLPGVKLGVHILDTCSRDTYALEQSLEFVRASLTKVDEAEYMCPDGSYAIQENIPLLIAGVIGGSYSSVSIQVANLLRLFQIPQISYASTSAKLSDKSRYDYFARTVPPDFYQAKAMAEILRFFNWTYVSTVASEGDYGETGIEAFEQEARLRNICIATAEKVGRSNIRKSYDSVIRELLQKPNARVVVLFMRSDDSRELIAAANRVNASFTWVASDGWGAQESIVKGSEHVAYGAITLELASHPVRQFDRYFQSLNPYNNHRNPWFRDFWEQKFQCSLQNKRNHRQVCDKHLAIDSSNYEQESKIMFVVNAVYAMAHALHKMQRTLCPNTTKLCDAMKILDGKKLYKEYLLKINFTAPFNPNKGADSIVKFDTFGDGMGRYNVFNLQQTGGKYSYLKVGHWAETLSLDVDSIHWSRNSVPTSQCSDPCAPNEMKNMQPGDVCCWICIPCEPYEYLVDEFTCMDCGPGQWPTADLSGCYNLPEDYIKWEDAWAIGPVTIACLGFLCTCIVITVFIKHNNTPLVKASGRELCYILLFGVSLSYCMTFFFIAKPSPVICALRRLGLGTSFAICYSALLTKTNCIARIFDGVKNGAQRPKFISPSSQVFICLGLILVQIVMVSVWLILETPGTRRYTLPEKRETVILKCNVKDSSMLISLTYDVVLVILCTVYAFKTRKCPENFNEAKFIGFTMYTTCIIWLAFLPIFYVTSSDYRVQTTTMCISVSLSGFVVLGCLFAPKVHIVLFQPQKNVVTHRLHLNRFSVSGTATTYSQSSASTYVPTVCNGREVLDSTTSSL
In short: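 Calcium mobilization in cell line stably expressing rat mGlu3 with promiscuous Gα15; fluorescence read-out; amplitude of glutamate response with 30 μM test compound expressed as percentage of maximal response (100 μM glutamate); average of n = 3.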

[4] = target: Metabotropic glutamate receptor 5 (Rattus norvegicus) (UniProt P31424); assay: Modulation of rat mGlu5 receptor assessed as assessed as calcium mobilization at 30 uM by cell based fluorescence assay; format: functional
[5] = target: Metabotropic glutamate receptor 3 (Rattus norvegicus, UniProt P31422); assay: Negative allosteric modulation of rat mGlu3 receptor assessed as calcium mobilization by cell based fluorescence assay; format: functional
Sequence of Metabotropic glutamate receptor 3 (P31422 whole entry): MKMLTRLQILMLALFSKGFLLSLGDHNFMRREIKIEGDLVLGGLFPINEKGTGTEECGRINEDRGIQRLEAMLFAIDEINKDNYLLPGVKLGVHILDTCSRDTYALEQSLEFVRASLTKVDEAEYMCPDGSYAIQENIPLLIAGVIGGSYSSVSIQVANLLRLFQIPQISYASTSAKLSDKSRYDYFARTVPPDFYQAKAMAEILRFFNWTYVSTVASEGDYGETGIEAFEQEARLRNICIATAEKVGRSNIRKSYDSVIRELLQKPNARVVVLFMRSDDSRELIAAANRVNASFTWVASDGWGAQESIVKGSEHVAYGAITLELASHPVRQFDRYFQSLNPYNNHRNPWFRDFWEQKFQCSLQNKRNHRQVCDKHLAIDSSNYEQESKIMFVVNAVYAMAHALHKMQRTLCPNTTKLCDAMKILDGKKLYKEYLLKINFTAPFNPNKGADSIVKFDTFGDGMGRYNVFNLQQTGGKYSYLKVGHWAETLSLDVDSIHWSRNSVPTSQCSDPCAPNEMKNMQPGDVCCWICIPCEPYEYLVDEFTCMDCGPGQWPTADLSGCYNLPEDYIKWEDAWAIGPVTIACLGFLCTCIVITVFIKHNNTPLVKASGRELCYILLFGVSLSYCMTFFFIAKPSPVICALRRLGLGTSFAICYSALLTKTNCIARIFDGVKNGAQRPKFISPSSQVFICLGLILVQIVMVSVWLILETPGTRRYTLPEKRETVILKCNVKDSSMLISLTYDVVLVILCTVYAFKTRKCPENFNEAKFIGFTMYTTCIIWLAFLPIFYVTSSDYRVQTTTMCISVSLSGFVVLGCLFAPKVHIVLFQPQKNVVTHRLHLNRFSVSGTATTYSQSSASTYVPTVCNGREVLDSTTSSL
In short: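 Cell line stably expressing rat mGlu3 with the promiscuous G-protein Gα15. Calcium mobilization with fluorescence read-out, inhibition of the glutamate response. Full concentration-response curves, top concentration 30 μM. % Glu Max is the response with 30 μM test compound as a percentage of the maximal response to 100 μM glutamate. Values averaged over n-3.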

Plasma = assay: Fraction unbound in rat plasma; format: ADME, cell-free
[6] = target: Metabotropic glutamate receptor 5 (Rattus norvegicus) (UniProt P31424); assay: Positive allosteric modulation of rat mGlu5 receptor assessed as calcium mobilization by cell based fluorescence assay; format: functional

| Compound | EC50 [1] | Activity [2] | Activity [3] | Activity [4] | IC50 [5] | Fu (Plasma) | Activity [6] |
| --- | --- | --- | --- | --- | --- | --- | --- |
| COc1ccccc1N1C[C@@H](C)n2nc(COc3ccc(Cl)cn3)cc2C1=O | > 10000 nM | Active | 1.29% | 58.5% | 690 nM | – | – |
| COc1cccc(N2C[C@@H](C)n3nc(COc4ccc(F)cn4)cc3C2=O)c1 | > 10000 nM | Active | 1.02% | 59.7% | 198 nM | – | – |
| C[C@@H]1CN(c2ccccn2)C(=O)c2cc(COc3ccc(Cl)cn3)nn21 | > 30000 nM | – | 1.07% | – | 328 nM | 0.051 | – |
| C[C@@H]1CN(c2cccc(F)n2)C(=O)c2cc(COc3ccc(Cl)cn3)nn21 | > 10000 nM | Active | 1.75% | 24.8% | 294 nM | – | – |
| C[C@@H]1CN(c2cccc(F)c2F)C(=O)c2cc(COc3ccc(F)cn3)nn21 | 2110 nM | Active | 2.15% | 21% | 184 nM | 0.092 | – |
| C[C@@H]1CN(c2cnccc2F)C(=O)c2cc(COc3ccc(Cl)cn3)nn21 | > 30000 nM | – | 1.45% | – | 482 nM | 0.085 | – |
| Cc1ccnc(OCc2cc3n(n2)[C@H](C)CN(c2ccc(F)cc2)C3=O)c1 | > 10000 nM | Active | 0.86% | 46.9% | 2090 nM | – | – |
| C[C@@H]1CN(c2ccc(F)cc2)C(=O)c2cc(COc3cc(C(F)(F)F)ccn3)nn21 | > 10000 nM | Active | 1.62% | 12.9% | 1670 nM | – | – |
| C[C@@H]1CN(c2ccccn2)C(=O)c2cc(COc3ccc(F)cn3)nn21 | 3520 nM | Active | 0.96% | 3.71% | 915 nM | – | – |
| Cc1cccc(OCc2cc3n(n2)[C@H](C)CN(c2ccc(F)cc2)C3=O)n1 | 2250 nM | Active | 1.12% | 2.47% | 2370 nM | – | – |
| Cc1cccc(N2C[C@@H](C)n3nc(COc4ccc(Cl)cn4)cc3C2=O)c1 | 3600 nM | – | 1.71% | 69.9% | 392 nM | – | Active |
| COc1ccccc1OCc1cc2n(n1)[C@H](C)CN(c1ccc(F)cc1)C2=O | > 10000 nM | – | 2.32% | 63.7% | 2540 nM | – | Active |
| COc1cccc(N2C[C@@H](C)n3nc(COc4ccc(Cl)cn4)cc3C2=O)c1 | 5070 nM | – | 2% | 78% | 313 nM | – | Active |
| COc1ccccc1N1C[C@@H](C)n2nc(COc3ccc(F)cn3)cc2C1=O | 301 nM | Active | 1.49% | 3.28% | 339 nM | – | – |
| C[C@@H]1CN(c2ccc(F)cc2F)C(=O)c2cc(COc3ccc(Cl)cn3)nn21 | 2580 nM | – | 1.34% | 70.8% | 280 nM | – | Active |
| CCc1ccc(OCc2cc3n(n2)[C@H](C)CN(c2ccc(F)cc2)C3=O)cc1 | 3210 nM | – | 2.29% | 50.8% | 830 nM | – | Active |
| C[C@@H]1CN(c2ccc(F)cc2)C(=O)c2cc(COc3ccccc3F)nn21 | 195 nM | – | 2.9% | 89.3% | 530 nM | – | Active |
| Cc1cccc(N2C[C@@H](C)n3nc(COc4ccc(F)cn4)cc3C2=O)c1 | > 10000 nM | Active | 1.93% | 36.6% | 216 nM | 0.051 | – |
| C[C@@H]1CN(c2ncccc2F)C(=O)c2cc(COc3ccc(Cl)cn3)nn21 | > 10000 nM | – | 1.64% | 32.4% | 362 nM | – | Active |
| C[C@@H]1CN(c2ccc(F)cn2)C(=O)c2cc(COc3ccc(Cl)cn3)nn21 | > 10000 nM | – | 2.44% | 47.9% | 260 nM | – | Active |
| COc1cccc(OCc2cc3n(n2)[C@H](C)CN(c2ccc(F)cc2)C3=O)n1 | > 10000 nM | – | 1.94% | 31.2% | 1590 nM | – | Active |
| C[C@@H]1CN(c2ccccc2F)C(=O)c2cc(COc3ccc(Cl)cn3)nn21 | 3240 nM | – | 1.74% | 57.3% | 226 nM | – | Active |

| Compound | EC50 [1] | Activity [2] | Activity [3] | Activity [4] | IC50 [5] | Fu (Plasma) | Activity [6] |
| --- | --- | --- | --- | --- | --- | --- | --- |
| C[C@@H]1CN(c2ccccc2Cl)C(=O)c2cc(COc3ccc(F)cn3)nn21 | 1010 nM | Active | 1.37% | 8.78% | 141 nM | 0.054 | – |
| Cc1ccccc1OCc1cc2n(n1)[C@H](C)CN(c1ccc(F)cc1)C2=O | 1500 nM | – | 1.56% | 83.7% | 721 nM | – | Active |
| C[C@@H]1CN(c2cccnc2)C(=O)c2cc(COc3ccc(F)cn3)nn21 | > 10000 nM | Active | 0.64% | 46.3% | 436 nM | – | – |
| Cc1ccc(OCc2cc3n(n2)[C@H](C)CN(c2ccc(F)cc2)C3=O)cc1 | 1080 nM | – | 1.72% | 92.5% | 1190 nM | – | Active |
| C[C@@H]1CN(c2ccccc2Cl)C(=O)c2cc(COc3ccc(Cl)cn3)nn21 | 5450 nM | – | 1.87% | 51% | 328 nM | – | Active |
| COc1ccc(OCc2cc3n(n2)[C@H](C)CN(c2ccc(F)cc2)C3=O)cc1 | 1340 nM | – | 1.76% | 40.2% | 1040 nM | – | Active |
| C[C@@H]1CN(c2ccc(F)cc2)C(=O)c2cc(COc3ccc(Cl)cc3)nn21 | 604 nM | – | 1.86% | 81.8% | 1170 nM | – | Active |
| C[C@@H]1CN(c2ccc(F)cc2)C(=O)c2cc(COc3cccc(F)c3)nn21 | 73 nM | – | 1.19% | 86.1% | 773 nM | – | Active |
| Cc1ccccc1N1C[C@@H](C)n2nc(COc3ccc(F)cn3)cc2C1=O | > 10000 nM | Active | 1.72% | 35.8% | 346 nM | – | – |
| Cc1ccc(N2C[C@@H](C)n3nc(COc4ccc(Cl)cn4)cc3C2=O)cc1 | > 10000 nM | – | 1.39% | 70.8% | 410 nM | – | Active |
| Cc1cccc(OCc2cc3n(n2)[C@H](C)CN(c2ccc(F)cc2)C3=O)c1 | > 10000 nM | Active | 2.35% | 39.7% | 1440 nM | – | – |
| C[C@@H]1CN(c2ccccc2C#N)C(=O)c2cc(COc3ccc(Cl)cn3)nn21 | 4970 nM | – | 1.64% | 38.1% | 429 nM | – | Active |
| C[C@@H]1CN(c2cccc(F)c2)C(=O)c2cc(COc3ccc(Cl)cn3)nn21 | 5970 nM | – | 1.38% | 63.5% | 206 nM | – | Active |
| COc1ccnc(OCc2cc3n(n2)[C@H](C)CN(c2ccc(F)cc2)C3=O)c1 | > 10000 nM | Active | -0.18% | 54.7% | 3690 nM | – | – |
| C[C@@H]1CN(c2ccc(F)cc2)C(=O)c2cc(COc3cccc(Cl)c3)nn21 | > 10000 nM | Active | 1.96% | 32.8% | 1620 nM | – | – |
| Cc1ccccc1N1C[C@@H](C)n2nc(COc3ccc(Cl)cn3)cc2C1=O | 2280 nM | – | 1.95% | 80.7% | 571 nM | – | Active |
| COc1cccc(OCc2cc3n(n2)[C@H](C)CN(c2ccc(F)cc2)C3=O)c1 | 1840 nM | – | 1.78% | 32.4% | 1290 nM | – | Active |
| C[C@@H]1CN(c2cccc(F)c2F)C(=O)c2cc(COc3ccc(Cl)cn3)nn21 | 6680 nM | – | 0.33% | 36.1% | 852 nM | – | Active |
| C[C@@H]1CN(c2cccc(Cl)c2)C(=O)c2cc(COc3ccc(Cl)cn3)nn21 | 2870 nM | – | 1.63% | 65.8% | 558 nM | – | Active |
| C[C@@H]1CN(c2ccc(F)cc2)C(=O)c2cc(COc3ncccc3F)nn21 | 4300 nM | – | 2.22% | 78.5% | 1100 nM | – | Active |
| C[C@@H]1CN(c2ccc(F)cn2)C(=O)c2cc(COc3ccc(F)cn3)nn21 | 9740 nM | Active | 1.31% | 7% | 349 nM | – | – |
| Cc1ccc(N2C[C@@H](C)n3nc(COc4ccc(F)cn4)cc3C2=O)cc1 | > 10000 nM | Active | 1.04% | 54.8% | 269 nM | – | – |
